Laboratory results as given in ChEMBL document CHEMBL4610084, “Antibacterial and ATP Synthesis Modulating Compounds from Salvia tingitana” (2020).

Columns and labels:
Assay type in all cases: functional
[1] = system: Staphylococcus lugdunensis; assay: Antibacterial activity against Staphylococcus lugdunensis MB96 after 24 hrs by microdilution assay; details: MB96, 24 h
Summary of the method: (§1)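 Broth microdilution MIC against clinical or seawater-isolated strains (identified by standard procedures and MALDI-TOF), with compound solutions and testing as in earlier work. MIC reported in μg/mL and μM.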

[2] = system: Staphylococcus warneri; assay: Antibacterial activity against Methicillin-resistant Staphylococcus warneri MB74 after 24 hrs by microdilution assay; details: MB74, 24 h
Summary of the method: (§2)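 Broth microdilution MIC, run as in an earlier cited report. Strains are clinical isolates identified by standard methods and MALDI-TOF; E. faecalis MB19 and MB51 are Ligurian seawater isolates. Highest concentration tested was 128 μg/mL. MICs are given in μg/mL and μM, with oxacillin and vancomycin as reference antibiotics.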

[3] = system: Staphylococcus simulans; assay: Antibacterial activity against Staphylococcus simulans MB94 after 24 hrs by microdilution assay; details: MB94, 24 h; summary of the method: as §1
[4] = system: Enterococcus faecium; assay: Antibacterial activity against Enterococcus faecium MB152 after 24 hrs by microdilution assay; details: MB152, 24 h; summary of the method: as §1
[5] = system: Enterococcus avium; assay: Antibacterial activity against Enterococcus avium MB119 after 24 hrs by microdilution assay; details: MB119, 24 h; summary of the method: as §1
[6] = system: Staphylococcus aureus; assay: Antibacterial activity against Methicillin-resistant Staphylococcus aureus MB18 after 24 hrs by microdilution assay; details: MB18, 24 h; summary of the method: as §2
[7] = system: Enterococcus casseliflavus; assay: Antibacterial activity against Vancomycin resistant Enterococcus casseliflavus MB159 after 24 hrs by microdilution assay; details: MB159, 24 h; summary of the method: as §2
[8] = system: Staphylococcus haemolyticus; assay: Antibacterial activity against Methicillin-resistant Staphylococcus haemolyticus MB115 after 24 hrs by microdilution assay; details: MB115, 24 h; summary of the method: as §2
[9] = system: Enterococcus faecalis; assay: Antibacterial activity against Enterococcus faecalis MB76 after 24 hrs by microdilution assay; details: MB76, 24 h; summary of the method: as §2
[10] = system: Enterococcus faecium; assay: Antibacterial activity against Enterococcus faecium MB3 after 24 hrs by microdilution assay; details: MB3, 24 h; summary of the method: as §1
[11] = system: Staphylococcus saprophyticus; assay: Antibacterial activity against Staphylococcus saprophyticus MB41 after 24 hrs by microdilution assay; details: MB41, 24 h; summary of the method: as §1
[12] = system: Staphylococcus epidermidis; assay: Antibacterial activity against Methicillin-resistant Staphylococcus epidermidis MB169 after 24 hrs by microdilution assay; details: MB169, 24 h; summary of the method: as §2
[13] = system: Staphylococcus hominis; assay: Antibacterial activity against Methicillin-resistant Staphylococcus hominis MB124 after 24 hrs by microdilution assay; details: MB124, 24 h; summary of the method: as §2
[14] = system: Enterococcus faecalis; assay: Antibacterial activity against Vancomycin resistant Enterococcus faecalis MB51 after 24 hrs by microdilution assay; details: MB51, 24 h; summary of the method: as §2
[15] = system: Enterococcus faecalis; assay: Antibacterial activity against Vancomycin resistant Enterococcus faecalis MB19 after 24 hrs by microdilution assay; details: MB19, 24 h; summary of the method: as §2
[16] = system: Staphylococcus aureus; assay: Antibacterial activity against Methicillin-resistant Staphylococcus aureus MB188 after 24 hrs by microdilution assay; details: MB188, 24 h; summary of the method: as §2
[17] = system: Staphylococcus epidermidis; assay: Antibacterial activity against Methicillin-resistant Staphylococcus epidermidis MB165 after 24 hrs by microdilution assay; details: MB165, 24 h; summary of the method: as §2
[18] = system: Enterococcus faecium; assay: Antibacterial activity against Enterococcus faecium MB2 after 24 hrs by microdilution assay; details: MB2, 24 h; summary of the method: as §1
[19] = system: Enterococcus durans; assay: Antibacterial activity against Enterococcus durans MB113 after 24 hrs by microdilution assay; details: MB113, 24 h; summary of the method: as §1
[20] = system: Enterococcus faecalis; assay: Antibacterial activity against Vancomycin resistant Enterococcus faecalis MB1 after 24 hrs by microdilution assay; details: MB1, 24 h; summary of the method: as §2
[21] = system: Staphylococcus capitis; assay: Antibacterial activity against Methicillin-resistant Staphylococcus capitis MB71 after 24 hrs by microdilution assay; details: MB71, 24 h; summary of the method: as §2
[22] = system: Enterococcus gallinarum; assay: Antibacterial activity against Vancomycin resistant Enterococcus gallinarum MB111 after 24 hrs by microdilution assay; details: MB111, 24 h; summary of the method: as §2

Row | Compound | MIC [1] | MIC [2] | MIC [3] | MIC [4] | MIC [5] | MIC [6] | MIC [7] | MIC [8] | MIC [9] | MIC [10] | MIC [11] | MIC [12] | MIC [13] | MIC [14] | MIC [15] | MIC [16] | MIC [17] | MIC [18] | MIC [19] | MIC [20] | also measured
1 | COc1cc2oc(-c3ccc(O)cc3)cc(=O)c2c(O)c1OC [CIRSIMARITIN] | 407 µM | > 128 µg/mL | > 128 µg/mL | 407 µM | 204 µM | > 128 µg/mL | 407 µM | > 128 µg/mL | 407 µM | 204 µM | > 128 µg/mL | > 128 µg/mL | > 128 µg/mL | 407 µM | 407 µM | > 128 µg/mL | > 128 µg/mL | 407 µM | 407 µM | 204 µM | MIC [21]: 407 µM; MIC [22]: 102 µM
2 | COc1ccc(-c2cc(=O)c3c(OC)c(OC)c(OC)cc3o2)cc1OC [SINENSETIN] | > 128 µg/mL | 344 µM | > 128 µg/mL | 172 µM | 344 µM | > 128 µg/mL | 172 µM | > 128 µg/mL | 344 µM | 344 µM | > 128 µg/mL | 344 µM | 344 µM | 172 µM | 344 µM | 344 µM | > 128 µg/mL | 344 µM | 344 µM | 86 µM | MIC [21]: 344 µM; MIC [22]: 172 µM
3 | CC1=CC(=O)OC1C/C=C(\C)CC[C@@H]1[C@@]2(C)CCC[C@@](C)(CO)[C@@H]2CC[C@@]1(C)O (stereo not given in full) | > 128 µg/mL | 317 µM | > 128 µg/mL | 158 µM | 158 µM | 317 µM | 158 µM | > 128 µg/mL | 158 µM | 317 µM | 317 µM | > 128 µg/mL | 317 µM | 158 µM | 79.2 µM | > 128 µg/mL | 317 µM | 317 µM | > 128 µg/mL | 317 µM | MIC [21]: 317 µM; MIC [22]: 158 µM
4 | Cc1onc(-c2ccccc2)c1C(=O)N[C@@H]1C(=O)N2[C@@H]1SC(C)(C)[C@@H]2C(=O)O [OXACILLIN] | 1.25 µM | 319 µM | 0.62 µM |  |  | 638 µM |  | 39.9 µM |  |  | 2.49 µM | 638 µM | 39.9 µM |  |  | 1280 µM | 638 µM |  |  |  | MIC [21]: 638 µM
5 | COC(=O)[C@]1(C)CCC[C@@]2(C)[C@H]1CC[C@@](C)(O)[C@@H]2CC/C(C)=C/[C@H](O)[C@H]1OC(=O)C=C1C | 286 µM | 143 µM | > 128 µg/mL | 286 µM | 286 µM | 286 µM | 143 µM | > 128 µg/mL | 143 µM | 143 µM | 286 µM | 286 µM | 286 µM | 286 µM | 143 µM | > 128 µg/mL | > 128 µg/mL | 286 µM | 286 µM | 143 µM | MIC [21]: 286 µM; MIC [22]: 143 µM
6 | COc1ccc(-c2cc(=O)c3c(OC)c(OC)c(OC)cc3o2)cc1 | > 128 µg/mL | 390 µM | > 128 µg/mL | 195 µM | 390 µM | 390 µM | 390 µM | > 128 µg/mL | 390 µM | 195 µM | > 128 µg/mL | 390 µM | 390 µM | 390 µM | 195 µM | > 128 µg/mL | > 128 µg/mL | 390 µM | 195 µM | 195 µM | MIC [21]: 390 µM; MIC [22]: 195 µM
7 | CC1=CC(=O)O[C@@H]1[C@@H](O)/C=C(\C)CC[C@@H]1[C@@]2(C)CCC[C@@]3(C)C(=O)O[C@@H](C[C@@]1(C)O)[C@H]23 | > 128 µg/mL | 296 µM | > 128 µg/mL | 148 µM | 148 µM | 296 µM | 296 µM | 296 µM | 296 µM | 296 µM | > 128 µg/mL | > 128 µg/mL | > 128 µg/mL | 296 µM | 296 µM | > 128 µg/mL | 296 µM | 296 µM | 286 µM | 148 µM | MIC [21]: 296 µM; MIC [22]: 148 µM
8 | COc1ccc(-c2cc(=O)c3c(O)c(OC)c(OC)cc3o2)cc1O [EUPATORIN] | > 128 µg/mL | > 128 µg/mL | > 128 µg/mL | 372 µM | 186 µM | > 128 µg/mL | 372 µM | > 128 µg/mL | 186 µM | > 128 µg/mL | > 128 µg/mL | > 128 µg/mL | > 128 µg/mL | 372 µM | 186 µM | > 128 µg/mL | > 128 µg/mL | 372 µM | > 128 µg/mL | 186 µM | MIC [21]: > 128 µg/mL; MIC [22]: 186 µM
9 | CC1(C)CCC[C@]2(C)[C@@H](CC[C@](C)(O)[C@H]3CO3)[C@](C)(O)CC[C@@H]12 | 198 µM | 198 µM | 395 µM | 198 µM | 99 µM | 395 µM | 198 µM | 395 µM | 198 µM | 99 µM | 395 µM | 395 µM | 395 µM | 99 µM | 198 µM | 395 µM | 395 µM | 198 µM | 198 µM | 99 µM | MIC [21]: 395 µM; MIC [22]: 99 µM
10 | CC1=CC(=O)O[C@@H]1C/C=C(\C)CC[C@@H]1[C@@]2(C)CCC[C@@]3(C)C(O)O[C@@H](C[C@@]1(C)O)[C@H]23 (stereo not given in full) | > 128 µg/mL | > 128 µg/mL | > 128 µg/mL | > 128 µg/mL | > 128 µg/mL | > 128 µg/mL | > 128 µg/mL | > 128 µg/mL | > 128 µg/mL | > 128 µg/mL | > 128 µg/mL | > 128 µg/mL | > 128 µg/mL | > 128 µg/mL | > 128 µg/mL | > 128 µg/mL | > 128 µg/mL | > 128 µg/mL | > 128 µg/mL | > 128 µg/mL | MIC [21]: > 128 µg/mL; MIC [22]: > 128 µg/mL
11 | CN[C@H](CC(C)C)C(=O)N[C@H]1C(=O)N[C@@H](CC(N)=O)C(=O)N[C@H]2C(=O)N[C@H]3C(=O)N[C@H](C(=O)N[C@H](C(=O)O)c4cc(O)cc(O)c4-c4cc3ccc4O)[C@H](O)c3ccc(c(Cl)c3)Oc3cc2cc(c3O[C@@H]2O[C@H](CO)[C@@H](O)[C@H](O)[C@H]2O[C@H]2C[C@](C)(N)[C@H](O)[C@H](C)O2)Oc2ccc(cc2Cl)[C@H]1O [VANCOMYCIN] |  |  |  | 177 µM | 0.69 µM |  | 2.76 µM |  | 88.3 µM | 88.3 µM |  |  |  | 44.2 µM | 22.1 µM |  |  | 1.38 µM | 0.69 µM | 22.1 µM | MIC [22]: 11 µM
